The source made the active and inactive calls. The rule behind the calls is not given here.
Experiments:
Enterococcus faecium = assay: Antimicrobial activity against Enterococcus faecium assessed as inhibition of microbial growth at 45 uM after 24 hrs; assay type: functional, organism-based
Procedure, shortened: (§1)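 Broth microdilution single-concentration read: overnight cultures diluted 1:1000, compound in DMF (≤2.0%) added, 37°C for 24 h, growth inhibition scored visually by lack of turbidity; triplicate. Gram-positives grown in TSB, Gram-negatives in LB.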

Staphylococcus aureus [1] = assay: Antimicrobial activity against Staphylococcus aureus assessed as inhibition of microbial growth at 45 uM after 24 hrs; assay type: functional, organism-based; procedure, shortened: as §1
Klebsiella pneumoniae [2] = assay: Antimicrobial activity against Klebsiella pneumoniae assessed as inhibition of microbial growth at 45 uM after 24 hrs; assay type: functional, organism-based; procedure, shortened: as §1
Acinetobacter baumannii [3] = assay: Antimicrobial activity against Acinetobacter baumannii assessed as inhibition of microbial growth at 45 uM after 24 hrs; assay type: functional, organism-based; procedure, shortened: as §1
Pseudomonas aeruginosa = assay: Antimicrobial activity against Pseudomonas aeruginosa assessed as inhibition of microbial growth at 45 uM after 24 hrs; assay type: functional, organism-based; procedure, shortened: as §1
Enterobacter cloacae [4] = assay: Antimicrobial activity against Enterobacter cloacae assessed as inhibition of microbial growth at 45 uM after 24 hrs; assay type: functional, organism-based; procedure, shortened: as §1
Staphylococcus aureus [5] = assay: Ratio of MIC for Staphylococcus aureus measured after 8 cycle passage to MIC for wild type Staphylococcus aureus; assay type: functional
Klebsiella pneumoniae [6] = assay: Ratio of MIC for Klebsiella pneumoniae measured after 8 cycle passage to MIC for wild type Klebsiella pneumoniae; assay type: functional
Acinetobacter baumannii [7] = assay: Ratio of MIC for Acinetobacter baumannii measured after 8 cycle passage to MIC for wild type Acinetobacter baumannii; assay type: functional
Enterobacter cloacae [8] = assay: Ratio of MIC for Enterobacter cloacae measured after 8 cycle passage to MIC for wild type Enterobacter cloacae; assay type: functional

Compound | growth inhibition (GI) (Enterococcus faecium) | growth inhibition (GI) (Staphylococcus aureus [1]) | growth inhibition (GI) (Klebsiella pneumoniae [2]) | growth inhibition (GI) (Acinetobacter baumannii [3]) | growth inhibition (GI) (Pseudomonas aeruginosa) | growth inhibition (GI) (Enterobacter cloacae [4]) | Ratio (Staphylococcus aureus [5]) | Ratio (Klebsiella pneumoniae [6]) | Ratio (Acinetobacter baumannii [7]) | Ratio (Enterobacter cloacae [8])
CCCC[C@H]1CN(CCCC[C@H]2CNC(=N)N2CCc2cccc(C(F)(F)F)c2)C(=N)N1CCc1ccc(-c2ccccc2)cc1 | Active | Active | Active | Active | Active | Active |  |  |  | 
N=C1NC[C@H](CCCCN2C[C@H](CC3CCCCC3)N(CCc3ccc(-c4ccccc4)cc3)C2=N)N1CCc1cccc(C(F)(F)F)c1 | Active | Active | Active | Active | Active | Active |  |  |  | 
N=C1NC[C@H](CCCCN2C[C@H](CC3CCCCC3)N(CCCCC3CCCCC3)C2=N)N1CCc1cccc(C(F)(F)F)c1 | Active | Active | Active | Active | Active | Active |  |  |  | 
N=C1NC[C@H](CCCCN2C[C@H](CC3CCCCC3)N(CCCCC3CCCCC3)C2=N)N1CCCCC1CCCCC1 | Active | Active | Active | Active | Active | Active |  |  |  | 
N=C1NC[C@H](CCCCN2C[C@@H](Cc3cccc4ccccc34)N(CCc3ccc(-c4ccccc4)cc3)C2=N)N1CCC12CC3CC(CC(C3)C1)C2 | inactive | inactive | inactive | inactive | inactive | inactive |  |  |  | 
CCCCCCCN1C(=N)N(CCCC[C@H]2CNC(=N)N2CCCCC2CCCCC2)C[C@@H]1CCCC | Active | Active | Active | Active | Active | Active |  |  |  | 
CCCCCCCN1C(=N)N(CCCC[C@H]2CNC(=N)N2CCCCC2CCCCC2)C[C@H]1Cc1cccc2ccccc12 | Active | Active | Active | Active | Active | Active |  |  |  | 
N=C1NC[C@H](CCCCN2C[C@H](CC3CCCCC3)N(CCc3ccc(-c4ccccc4)cc3)C2=N)N1CCC12CC3CC(CC(C3)C1)C2 | Active | Active | Active | Active | Active | Active |  |  |  | 
N=C1NC[C@H](CCCCN2C[C@H](CC3CCCCC3)N(CCCCC3CCCCC3)C2=N)N1CCC12CC3CC(CC(C3)C1)C2 | Active | Active | Active | Active | Active | Active |  |  |  | 
CN[C@H](CC(C)C)C(=O)N[C@H]1C(=O)N[C@@H](CC(N)=O)C(=O)N[C@H]2C(=O)N[C@H]3C(=O)N[C@H](C(=O)N[C@H](C(=O)O)c4cc(O)cc(O)c4-c4cc3ccc4O)[C@H](O)c3ccc(c(Cl)c3)Oc3cc2cc(c3O[C@@H]2O[C@H](CO)[C@@H](O)[C@H](O)[C@H]2O[C@H]2C[C@](C)(N)[C@H](O)[C@H](C)O2)Oc2ccc(cc2Cl)[C@H]1O [VANCOMYCIN] |  |  |  |  |  |  | 128 | <=128 | <=128 | <=128
CCCCCCCN1C(=N)N(CCCC[C@H]2CNC(=N)N2CCC23CC4CC(CC(C4)C2)C3)C[C@H]1Cc1cccc2ccccc12 | Active | Active | Active | Active | Active | Active |  |  |  | 
N=C1NC[C@H](CCCCN2C[C@@H](Cc3cccc4ccccc34)N(CCCCC3CCCCC3)C2=N)N1CCC12CC3CC(CC(C3)C1)C2 | inactive | inactive | inactive | inactive | inactive | inactive |  |  |  | 
N=C1NC[C@H](CCCCN2C[C@@H](Cc3cccc4ccccc34)N(CCCCC3CCCCC3)C2=N)N1CCCCC1CCCCC1 | Active | Active | Active | Active | Active | Active |  |  |  | 
CCCCCCCN1C(=N)N(CCCC[C@H]2CNC(=N)N2CCc2cccc(C(F)(F)F)c2)C[C@H]1Cc1cccc2ccccc12 | Active | Active | Active | Active | Active | Active |  |  |  | 
CCCCCCCN1C(=N)N(CCCC[C@H]2CNC(=N)N2CCC23CC4CC(CC(C4)C2)C3)C[C@@H]1CC1CCCCC1 | Active | Active | Active | Active | Active | Active |  |  |  | 
CCCC[C@H]1CN(CCCC[C@H]2CNC(=N)N2CCCCC2CCCCC2)C(=N)N1CCc1ccc(-c2ccccc2)cc1 | Active | Active | Active | Active | Active | Active |  |  |  | 
CCCC[C@H]1CN(CCCC[C@H]2CNC(=N)N2CCC23CC4CC(CC(C4)C2)C3)C(=N)N1CCCCC1CCCCC1 | Active | Active | Active | Active | Active | Active |  |  |  | 

From ChEMBL document CHEMBL3421570, “Combinatorial Libraries As a Tool for the Discovery of Novel, Broad-Spectrum Antibacterial Agents Targeting the ESKAPE Pathogens” (J Med Chem, 2015)
